Test results as given in ChEMBL document CHEMBL1641377, “Discovery of novel, potent, selective, and orally active human glucagon receptor antagonists containing a pyrazole core” (Bioorg Med Chem Lett, 2011).
Active and inactive are the calls of the source. The calls are words filed in the database; no cut-off is given here.

Assays:
[1] = biological target: T1, Glucagon receptor (Homo sapiens, UniProt P47871); assay: Displacement of [125I]glucagon from human GCGR expressed in CHO cells; assay type: cell-based
Outline: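 Binding inhibition of 125I-glucagon to human GCGR expressed in CHO cell membranes; IC50 reported, n given where replicated.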

[2] = biological target: T2, Gastric inhibitory polypeptide receptor (Homo sapiens) (UniProt P48546); assay: Antagonist activity at human GIPR expressed in CHO cells assessed as inhibition of glucagon-induced cAMP accumulation at 10 uM; assay type: functional, cell-based
T2 sequence (whole entry): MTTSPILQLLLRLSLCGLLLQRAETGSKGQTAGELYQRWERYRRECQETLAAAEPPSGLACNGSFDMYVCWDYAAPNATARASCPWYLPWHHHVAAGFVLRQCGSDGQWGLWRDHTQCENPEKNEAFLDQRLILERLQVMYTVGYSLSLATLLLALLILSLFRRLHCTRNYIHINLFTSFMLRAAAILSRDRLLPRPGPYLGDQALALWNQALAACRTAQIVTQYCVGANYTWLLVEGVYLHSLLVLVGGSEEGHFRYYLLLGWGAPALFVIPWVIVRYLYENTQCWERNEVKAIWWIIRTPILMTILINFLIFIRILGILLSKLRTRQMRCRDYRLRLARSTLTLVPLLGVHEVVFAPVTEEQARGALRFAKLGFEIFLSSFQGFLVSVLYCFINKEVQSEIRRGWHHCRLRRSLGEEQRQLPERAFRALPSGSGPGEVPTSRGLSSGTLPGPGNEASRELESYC

[3] = biological target: T3, Gastric inhibitory polypeptide receptor (Homo sapiens, UniProt P48546); assay: Antagonist activity at human GIPR expressed in CHO cells assessed as inhibition of glucagon-induced cAMP accumulation; assay type: functional, cell-based
T3 sequence (P48546 whole entry): T2 sequence (whole entry)

[4] = biological target: T1, Glucagon receptor; assay: Antagonist activity at human GCGR expressed in CHO cells assessed as inhibition of glucagon-induced cAMP accumulation; assay type: functional, cell-based
Outline: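 Inhibition of glucagon-induced cAMP accumulation in CHO cells transfected with human GCGR; IC50 derived, n given where replicated.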

[5] = tested on: Mus musculus; assay: Antidiabetic activity in transgenic mouse expressing human GCGR assessed as inhibition of glucagon-induced blood glucose excursion at 30 mg/kg, po administered 60 mins before glucagon challenge measured after 48 mins; assay type: functional, organism-based; design: dose 30 mg/kg
Outline: (§1)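 hGCGR transgenic mice (only functional receptor is human GCGR), 9 per group, given compound orally, then glucagon 15 µg/kg IP 60 min later (one arm dosed 30 mpk three hours before challenge); blood glucose monitored at 12, 24, 36 and 48 min after glucagon.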

[6] = tested on: Mus musculus; assay: Antidiabetic activity in transgenic mouse expressing human GCGR assessed as inhibition of glucagon-induced blood glucose excursion at 10 mg/kg, po administered 60 mins before glucagon challenge measured after 48 mins; assay type: functional, organism-based; design: dose 10 mg/kg; outline: as §1
[7] = Blood clearance in po dosed mouse; assay type: ADME, organism-based
[8] = Half life in po dosed mouse; assay type: ADME, organism-based; conditions: in vivo
[9] = tested on: Mus musculus; assay: Dose normalized AUC in po dosed mouse; assay type: ADME, organism-based; conditions: in vivo

T1 sequence (P47871 whole entry): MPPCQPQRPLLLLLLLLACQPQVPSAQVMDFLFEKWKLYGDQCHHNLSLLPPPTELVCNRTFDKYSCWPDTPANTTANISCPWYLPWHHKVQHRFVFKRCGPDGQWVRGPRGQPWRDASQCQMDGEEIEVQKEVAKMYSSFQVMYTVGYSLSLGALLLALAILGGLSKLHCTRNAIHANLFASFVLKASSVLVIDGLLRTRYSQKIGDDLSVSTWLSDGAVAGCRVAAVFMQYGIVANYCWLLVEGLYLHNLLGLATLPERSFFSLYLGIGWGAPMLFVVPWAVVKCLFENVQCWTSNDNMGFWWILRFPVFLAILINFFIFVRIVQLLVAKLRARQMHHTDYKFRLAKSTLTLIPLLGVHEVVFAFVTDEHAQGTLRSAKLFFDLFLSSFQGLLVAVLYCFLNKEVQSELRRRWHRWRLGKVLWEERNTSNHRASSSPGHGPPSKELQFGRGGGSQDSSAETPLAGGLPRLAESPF

Structure (SMILES)	IC50 [1]	inhibition [2]	IC50 [3]	other results
O=C(O)CCCNC(=O)c1cccc(Cn2nc(-c3ccc(OC(F)(F)F)cc3)cc2-c2ccc(OC(F)(F)F)cc2)c1	1.1 µM	49%		
O=C(Nc1nn[nH]n1)c1ccc(Cc2cnn(-c3ccc(OC(F)(F)F)cc3)c2C2CCCCC2)cc1	16 µM		> 20 µM	
O=C(O)CCNC(=O)c1ccc(Cn2nc(-c3ccc(OC(F)(F)F)cc3)cc2-c2ccc(OC(F)(F)F)cc2)cc1	0.49 µM			IC50 [4]: 0.37 µM
CC(c1ccc(Cl)cc1)c1cc(-c2ccc(OC(F)(F)F)cc2)nn1Cc1ccc(C(=O)Nc2nn[nH]n2)cc1 (stereo unspecified)	0.52 µM	21%		
CS(=O)(=O)c1ccc(-c2cc(-c3ccc(OC(F)(F)F)cc3)nn2Cc2ccc(C(=O)Nc3nnn[nH]3)cc2)cc1	0.22 µM			
CC(C)(C)[C@H]1CC[C@H](c2cc(-c3ccc(OC(F)(F)F)cc3)nn2Cc2ccc(C(=O)NCCC(=O)O)cc2)CC1	0.48 µM	6%		
O=C(O)CCNC(=O)c1ccc(Cc2cnn(-c3ccc(OC(F)(F)F)cc3)c2C2CCCCC2)cc1	7.2 µM		> 25 µM	
CC(C)(C)[C@H]1CC[C@H](c2cc(-c3ccc(OC(F)(F)F)cc3)nn2Cc2ccc(C(=O)Nc3nn[nH]n3)cc2)CC1				inhibition [5]: Active; inhibition [6]: Active
CS(=O)(=O)c1ccc(-c2cc(-c3ccc(OC(F)(F)F)cc3)n(Cc3ccc(C(=O)Nc4nn[nH]n4)cc3)n2)cc1		45%		
CC(c1ccc(Cl)cc1)c1cc(-c2ccc(OC(F)(F)F)cc2)n(Cc2ccc(C(=O)Nc3nn[nH]n3)cc2)n1 (stereo unspecified)	0.43 µM	20%		
CC(C)(C)[C@H]1CC[C@H](c2cc(-c3ccc(OC(F)(F)F)cc3)nn2Cc2ccc(C(=O)Nc3nnn[nH]3)cc2)CC1	0.063 µM		5.7 µM	IC50 [4]: 0.17 µM
O=C(Nc1nn[nH]n1)c1ccc(Cc2cc(-c3ccc(OC(F)(F)F)cc3)n(C3CCCCC3)n2)cc1	2.9 µM	50%		
CC(C)(C)[C@H]1CC[C@H](N(Cc2ccc(C(=O)NCCC(=O)O)cc2)C(=O)Nc2ccc(OC(F)(F)F)cc2)CC1	0.021 µM		1.3 µM	IC50 [4]: 0.14 µM
CC(c1ccc(C(=O)NCCC(=O)O)cc1)n1nc(-c2ccc(OC(F)(F)F)cc2)cc1-c1ccc(OC(F)(F)F)cc1 (stereo unspecified)	0.25 µM	46%		
CS(=O)(=O)c1ccc(-c2cc(-c3ccc(OC(F)(F)F)cc3)nn2Cc2ccc(C(=O)Nc3nn[nH]n3)cc2)cc1		36%		
O=C(O)CCCNC(=O)c1ccc(Cn2nc(-c3ccc(OC(F)(F)F)cc3)cc2-c2ccc(OC(F)(F)F)cc2)cc1	1.1 µM	15%		
CC(c1ccc(Cl)cc1)c1cc(-c2ccc(OC(F)(F)F)cc2)nn1Cc1ccc(C(=O)NCCC(=O)O)cc1 (stereo unspecified)	0.73 µM	22%		
O=C(Nc1nn[nH]n1)c1ccc(Cn2nc(-c3ccc(OC(F)(F)F)cc3)cc2C2CCCCC2)cc1	0.12 µM		2.1 µM	IC50 [4]: 0.16 µM; CL/F [7]: 0.492 L/h/kg; half-life [8]: 2.7 h; AUC [9]: 1.5 µM·kg·h/mg
O=C(O)CCNC(=O)c1ccc(Cn2nc(-c3ccc(OC(F)(F)F)cc3)cc2C2CCCCC2)cc1	3.8 µM		2.8 µM	
CS(=O)(=O)c1ccc(-c2cc(-c3ccc(OC(F)(F)F)cc3)n(Cc3ccc(C(=O)NCCC(=O)O)cc3)n2)cc1	2.7 µM	43%		
O=C(NCc1nnn[nH]1)c1ccc(Cn2nc(-c3cc(Cl)cc(Cl)c3)cc2-c2ccc(OC(F)(F)F)cc2)cc1	0.12 µM		> 10 µM	
CS(=O)(=O)c1ccc(-c2cc(-c3ccc(OC(F)(F)F)cc3)n(Cc3ccc(C(=O)Nc4nnn[nH]4)cc3)n2)cc1	0.57 µM			

Structure (SMILES)	IC50 [1]	inhibition [2]	IC50 [3]	other results
O=C(O)CCNC(=O)c1ccc(Cn2nc(-c3ccc(OC(F)(F)F)cc3)cc2-c2cc(Cl)cc(Cl)c2)cc1	0.095 µM	21%		IC50 [4]: 0.23 µM
O=C(Nc1nnn[nH]1)c1ccc(Cn2nc(-c3cc(Cl)cc(Cl)c3)cc2-c2ccc(OC(F)(F)F)cc2)cc1	0.039 µM		7.1 µM	IC50 [4]: 0.044 µM
O=C(Nc1nnn[nH]1)c1ccc(Cn2nc(-c3ccc(OC(F)(F)F)cc3)cc2-c2cc(Cl)cc(Cl)c2)cc1	0.036 µM		3 µM	IC50 [4]: 0.035 µM
O=C(O)CCNC(=O)c1cccc(Cn2nc(-c3ccc(OC(F)(F)F)cc3)cc2-c2ccc(OC(F)(F)F)cc2)c1	0.33 µM	73%		
CC(c1ccc(C(=O)Nc2nnn[nH]2)cc1)n1nc(-c2ccc(OC(F)(F)F)cc2)cc1-c1ccc(OC(F)(F)F)cc1 (stereo unspecified)	0.13 µM		6 µM	
CN(CCC(=O)O)C(=O)c1ccc(Cn2nc(-c3ccc(OC(F)(F)F)cc3)cc2-c2ccc(OC(F)(F)F)cc2)cc1	7.2 µM	9%		
O=C(O)CNC(=O)c1ccc(Cn2nc(-c3ccc(OC(F)(F)F)cc3)cc2-c2ccc(OC(F)(F)F)cc2)cc1	3 µM	-3%		IC50 [4]: 1.3 µM
O=C(O)CNC(=O)c1cccc(Cn2nc(-c3ccc(OC(F)(F)F)cc3)cc2-c2ccc(OC(F)(F)F)cc2)c1	2.9 µM	34%		
O=C(Nc1nn[nH]n1)c1ccc(Cn2nc(-c3cc(Cl)cc(Cl)c3)cc2-c2ccc(OC(F)(F)F)cc2)cc1				inhibition [5]: Active; inhibition [6]: inactive
O=C(Nc1nn[nH]n1)c1ccc(Cn2nc(C3CCCCC3)cc2-c2ccc(OC(F)(F)F)cc2)cc1	0.81 µM		0.91 µM	
CS(=O)(=O)c1ccc(-c2cc(-c3ccc(OC(F)(F)F)cc3)nn2Cc2ccc(C(=O)NCCC(=O)O)cc2)cc1	1.2 µM	31%		
O=C(O)CCNC(=O)c1ccc(Cc2cn(-c3ccc(OC(F)(F)F)cc3)nc2C2CCCCC2)cc1	1.2 µM		7.4 µM	
O=C(NC[C@@H](O)C(=O)O)c1ccc(Cn2nc(-c3cc(Cl)cc(Cl)c3)cc2-c2ccc(OC(F)(F)F)cc2)cc1	0.028 µM		> 25 µM	
CC(c1ccc(Cl)cc1)c1cc(-c2ccc(OC(F)(F)F)cc2)n(Cc2ccc(C(=O)NCCC(=O)O)cc2)n1 (stereo unspecified)	2.4 µM	0%		
O=C(O)CCNC(=O)c1ccc(Cc2cc(-c3ccc(OC(F)(F)F)cc3)n(C3CCCCC3)n2)cc1	1.7 µM			
O=C(Nc1nn[nH]n1)c1ccc(Cn2nc(-c3ccc(OC(F)(F)F)cc3)cc2-c2ccc(OC(F)(F)F)cc2)cc1	0.043 µM	46%		IC50 [4]: 0.047 µM; inhibition [5]: Active; inhibition [6]: Active
O=C(Nc1nn[nH]n1)c1ccc(Cc2cc(-c3ccc(OC(F)(F)F)cc3)nn2C2CCCCC2)cc1	4.2 µM	42%		
CC(C)(C)[C@H]1CC[C@H](N(Cc2ccc(C(=O)Nc3nn[nH]n3)cc2)C(=O)Nc2ccc(OC(F)(F)F)cc2)CC1	0.0032 µM		0.045 µM	IC50 [4]: 0.046 µM
O=C(Nc1nn[nH]n1)c1cccc(Cn2nc(-c3ccc(OC(F)(F)F)cc3)cc2-c2ccc(OC(F)(F)F)cc2)c1	1.1 µM	2%		
O=C(O)CCNC(=O)c1ccc(Cc2cc(-c3ccc(OC(F)(F)F)cc3)nn2C2CCCCC2)cc1	2.9 µM	39%		
O=C(NCc1nn[nH]n1)c1ccc(Cn2nc(-c3cc(Cl)cc(Cl)c3)cc2-c2ccc(OC(F)(F)F)cc2)cc1				inhibition [6]: inactive
O=C(Nc1nnn[nH]1)c1ccc(Cc2cn(-c3ccc(OC(F)(F)F)cc3)nc2C2CCCCC2)cc1	5.3 µM		> 10 µM	
